{"source": "ChEMBL document CHEMBL4130352", "about": "“Ciprofloxacin-nitroxide hybrids with potential for biofilm control” (Eur J Med Chem, 2017)", "key": {"Pseudomonas aeruginosa [1]": {"system": "Pseudomonas aeruginosa", "experiment": "Antibiofilm activity against Pseudomonas aeruginosa PA14 assessed as total live biofilm biomass eradication at 20 uM preincubated for 24 hrs measured after 2 hrs by SYTO/propidium iodide double-staining-based confocal laser scanning microscopic analysis relative to control", "assay_type": "functional"}, "Pseudomonas aeruginosa [2]": {"system": "Pseudomonas aeruginosa", "experiment": "Effect on Pseudomonas aeruginosa PA14 assessed as dead cells at 20 uM preincubated for 24 hrs measured after 2 hrs (reference value: 4%)", "assay_type": "organism-based"}, "Pseudomonas aeruginosa [3]": {"system": "Pseudomonas aeruginosa", "experiment": "Antibiofilm activity against Pseudomonas aeruginosa PA14 assessed as removal of mature biofilm at 40 uM preincubated for 24 hrs measured after 2 hrs by SYTO/propidium iodide double-staining-based confocal laser scanning microscopic analysis relative to control", "assay_type": "functional"}, "RD": {"system": "RD", "experiment": "Cytotoxicity against human RD cells assessed as reduction in cell viability at 5 to 40 uM after 24 hrs by LDH release assay", "assay_type": "cell-based", "outline": "(§1)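 HEK 293 and RD cells were grown in DMEM with 10% FBS at 37°C, 5% CO2, and seeded the day before at 50,000 (HEK 293) or 20,000 (RD) cells per well. Compounds (5 mM DMSO stock) were added at 5–40 μM for 24 h, with 0.8% DMSO in all wells. LDH release was normalised to untreated cells and 3 h lysis-buffer controls. Run in triplicate.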"}, "Pseudomonas aeruginosa [4]": {"system": "Pseudomonas aeruginosa", "experiment": "Antibiofilm activity against Pseudomonas aeruginosa PA14 assessed as removal of biomass at 20 uM preincubated for 24 hrs measured after 2 hrs by SYTO/propidium iodide double-staining-based confocal laser scanning microscopic analysis relative to control", "assay_type": "functional"}, "Pseudomonas aeruginosa [5]": {"system": "Pseudomonas aeruginosa", "experiment": "Inhibition of planktonic growth of Pseudomonas aeruginosa PA14 after 24 hrs by broth microdilution method", "assay_type": "organism-based", "conditions": "in vitro", "outline": "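Broth microdilution in polypropylene microtiter plates. Compounds added as DMSO solutions, inoculum 5×10^5 CFU/mL final, incubated 37 °C for 24 h. MIC taken as the lowest concentration with no visible growth.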"}, "Pseudomonas aeruginosa [6]": {"system": "Pseudomonas aeruginosa", "experiment": "Antibiofilm activity against Pseudomonas aeruginosa PA14 assessed as dispersion of bacteria from biofilms at 20 uM after 18.5 hrs relative to control", "assay_type": "functional", "outline": "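PA14 biofilms pre-grown 2 days at 37°C in flow cells, then treated with 20 μM compound. Dispersed cells collected from chamber effluent at set times, plated on Pseudomonas Isolation Agar at 37°C, counted next day as CFU/mL. Fold change in viable dispersed cells calculated against untreated PA14 biofilms.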"}, "HEK293": {"system": "HEK293", "experiment": "Cytotoxicity against HEK293 cells assessed as reduction in cell viability at 5 to 40 uM after 24 hrs by LDH release assay", "assay_type": "cell-based", "conditions": "human, hek293, 24 h", "outline": "as §1"}, "Pseudomonas aeruginosa [7]": {"system": "Pseudomonas aeruginosa", "experiment": "Antibiofilm activity against Pseudomonas aeruginosa PA14 assessed as dispersion of bacteria from biofilms at 20 uM after 2 to 3 hrs", "assay_type": "functional, organism-based", "outline": "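PA14 biofilms grown 2 days in flow cells at 37°C, then exposed to 20 μM compound. Dispersed cells were collected from chamber effluent at set times, plated on Pseudomonas Isolation Agar and incubated at 37°C. CFU/mL was counted the next day, and fold-change in dispersed viable cells was calculated against untreated PA14 effluent.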"}, "Pseudomonas aeruginosa [8]": {"system": "Pseudomonas aeruginosa", "experiment": "Inhibition of planktonic growth of Pseudomonas aeruginosa PA14 assessed as reduction of colony forming units after 24 hrs", "assay_type": "organism-based", "outline": "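Overnight PA14 cultures were diluted 1:100 with or without compound (0–160 μM) and incubated 24 h. Samples were then 10-fold serially diluted and plated on LB agar, grown overnight at 37°C, and CFU were counted.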"}}, "note": "Calls of active or inactive are those of the source. The calls are words filed in the database; no cut-off is given here."}
{"compound": "CC1(C)CC(N2CCN(c3cc4c(cc3F)c(=O)c(C(=O)O)cn4C3CC3)CC2)CC(C)(C)N1[O]", "values": [{"measurement": "Activity", "setting": "Pseudomonas aeruginosa [1]", "value": 80, "unit": "%"}, {"measurement": "Activity", "setting": "Pseudomonas aeruginosa [2]", "value": 50, "unit": "%"}, {"measurement": "Activity", "setting": "Pseudomonas aeruginosa [3]", "value": "<=95%"}]}
{"compound": "CON1C(C)(C)CC(C(=O)N2CCN(c3cc4c(cc3F)c(=O)c(C(=O)O)cn4C3CC3)CC2)CC1(C)C", "values": [{"measurement": "Activity", "setting": "RD", "value": "Non-Toxic"}, {"measurement": "Activity", "setting": "Pseudomonas aeruginosa [4]", "value": 17, "unit": "%"}, {"measurement": "Activity", "setting": "Pseudomonas aeruginosa [1]", "value": 30, "unit": "%"}, {"measurement": "Activity", "setting": "Pseudomonas aeruginosa [2]", "value": 16, "unit": "%"}, {"measurement": "MIC", "setting": "Pseudomonas aeruginosa [5]", "value": "> 303", "unit": "µM"}, {"measurement": "fold change (FC)", "setting": "Pseudomonas aeruginosa [6]", "value": 0}, {"measurement": "Activity", "setting": "HEK293", "value": "Non-Toxic"}]}
{"compound": "CC1(C)CC(C(=O)N2CCN(c3cc4c(cc3F)c(=O)c(C(=O)O)cn4C3CC3)CC2)C(C)(C)N1[O]", "note": "(stereo not drawn)", "values": [{"measurement": "Activity", "setting": "Pseudomonas aeruginosa [4]", "value": 67, "unit": "%"}, {"measurement": "Activity", "setting": "Pseudomonas aeruginosa [1]", "value": 67, "unit": "%"}, {"measurement": "Activity", "setting": "Pseudomonas aeruginosa [2]", "value": 0, "unit": "%"}, {"measurement": "MIC", "setting": "Pseudomonas aeruginosa [5]", "value": 160, "unit": "µM"}]}
{"compound": "O=C(O)c1cn(C2CC2)c2cc(N3CCNCC3)c(F)cc2c1=O", "note": "[CIPROFLOXACIN]", "values": [{"measurement": "MIC", "setting": "Pseudomonas aeruginosa [5]", "value": 0.5, "unit": "µM"}]}
{"compound": "CON1C(C)(C)CC(C(=O)N2CCN(c3cc4c(cc3F)c(=O)c(C(=O)O)cn4C3CC3)CC2)C1(C)C", "note": "(stereo not drawn)", "values": [{"measurement": "Activity", "setting": "Pseudomonas aeruginosa [4]", "value": 24, "unit": "%"}, {"measurement": "Activity", "setting": "Pseudomonas aeruginosa [1]", "value": 31, "unit": "%"}, {"measurement": "Activity", "setting": "Pseudomonas aeruginosa [2]", "value": 9, "unit": "%"}, {"measurement": "MIC", "setting": "Pseudomonas aeruginosa [5]", "value": 311, "unit": "µM"}]}
{"compound": "CC1(C)CC(C(=O)N2CCN(c3cc4c(cc3F)c(=O)c(C(=O)O)cn4C3CC3)CC2)CC(C)(C)N1[O]", "values": [{"measurement": "Activity", "setting": "RD", "value": "Non-Toxic"}, {"measurement": "Activity", "setting": "Pseudomonas aeruginosa [4]", "value": 37, "unit": "%"}, {"measurement": "Activity", "setting": "Pseudomonas aeruginosa [1]", "value": 41, "unit": "%"}, {"measurement": "Activity", "setting": "Pseudomonas aeruginosa [2]", "value": 6, "unit": "%"}, {"measurement": "MIC", "setting": "Pseudomonas aeruginosa [5]", "value": 312, "unit": "µM"}, {"measurement": "Activity", "setting": "Pseudomonas aeruginosa [7]", "value": "Active"}, {"measurement": "Activity", "setting": "HEK293", "value": "Non-Toxic"}]}
{"compound": "CON1C(C)(C)c2ccc(C(=O)N3CCN(c4cc5c(cc4F)c(=O)c(C(=O)O)cn5C4CC4)CC3)cc2C1(C)C", "values": [{"measurement": "Activity", "setting": "RD", "value": "Non-Toxic"}, {"measurement": "Activity", "setting": "Pseudomonas aeruginosa [4]", "value": 53, "unit": "%"}, {"measurement": "Activity", "setting": "Pseudomonas aeruginosa [1]", "value": 54, "unit": "%"}, {"measurement": "Activity", "setting": "Pseudomonas aeruginosa [2]", "value": 2, "unit": "%"}, {"measurement": "MIC", "setting": "Pseudomonas aeruginosa [8]", "value": "> 160", "unit": "µM"}, {"measurement": "MIC", "setting": "Pseudomonas aeruginosa [5]", "value": "> 284", "unit": "µM"}, {"measurement": "Activity", "setting": "HEK293", "value": "Non-Toxic"}]}
